{"source": "ChEMBL document CHEMBL3098105", "about": "“7,7'-Diazaindirubin--a small molecule inhibitor of casein kinase 2 in vitro and in cells” (Bioorg Med Chem, 2014)", "key": {"[1]": {"target": "Mitogen-activated protein kinase 10 (Homo sapiens) (UniProt P53779)", "experiment": "Inhibition of human JNK3 assessed as residual activity at 1 uM relative to control"}, "[2]": {"test_system": "RPMI-8226", "experiment": "Antiproliferative activity against human RPMI8226 cells after 3 days by sulforhodamine B assay", "type": "functional", "conditions": "RPMI-8226, 72 h", "in_short": "(§1)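 Tested in the NCI 60 cell line panel. GI50 is the concentration giving 50% inhibition of cell growth, and values are the mean of two series of tests.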"}, "[3]": {"target": "Cytoplasmic tyrosine-protein kinase BMX (Homo sapiens) (UniProt P51813)", "sequence (P51813 whole entry)": "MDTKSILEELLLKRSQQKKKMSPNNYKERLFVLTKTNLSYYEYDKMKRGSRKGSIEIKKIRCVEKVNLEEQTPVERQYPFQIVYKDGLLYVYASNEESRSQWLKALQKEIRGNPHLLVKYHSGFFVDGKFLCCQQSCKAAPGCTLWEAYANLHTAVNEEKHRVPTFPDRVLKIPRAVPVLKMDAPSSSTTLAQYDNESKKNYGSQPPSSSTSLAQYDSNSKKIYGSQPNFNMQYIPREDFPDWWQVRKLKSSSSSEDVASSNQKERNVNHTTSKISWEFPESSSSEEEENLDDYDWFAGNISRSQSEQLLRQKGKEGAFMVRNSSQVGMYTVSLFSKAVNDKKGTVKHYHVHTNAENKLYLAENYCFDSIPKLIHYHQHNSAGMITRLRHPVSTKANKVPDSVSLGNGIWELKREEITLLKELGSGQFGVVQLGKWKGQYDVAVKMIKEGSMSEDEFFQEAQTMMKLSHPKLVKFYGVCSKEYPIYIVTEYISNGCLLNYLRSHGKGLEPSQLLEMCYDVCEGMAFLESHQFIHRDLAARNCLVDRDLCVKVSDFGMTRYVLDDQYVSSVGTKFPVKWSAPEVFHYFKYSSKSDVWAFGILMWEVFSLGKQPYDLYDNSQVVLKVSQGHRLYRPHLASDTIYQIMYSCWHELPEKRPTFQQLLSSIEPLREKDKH", "experiment": "Inhibition of human Bmx assessed as residual activity at 1 uM relative to control"}, "[4]": {"target": "3-phosphoinositide-dependent protein kinase 1 (Homo sapiens) (UniProt O15530)", "sequence (O15530 whole entry)": "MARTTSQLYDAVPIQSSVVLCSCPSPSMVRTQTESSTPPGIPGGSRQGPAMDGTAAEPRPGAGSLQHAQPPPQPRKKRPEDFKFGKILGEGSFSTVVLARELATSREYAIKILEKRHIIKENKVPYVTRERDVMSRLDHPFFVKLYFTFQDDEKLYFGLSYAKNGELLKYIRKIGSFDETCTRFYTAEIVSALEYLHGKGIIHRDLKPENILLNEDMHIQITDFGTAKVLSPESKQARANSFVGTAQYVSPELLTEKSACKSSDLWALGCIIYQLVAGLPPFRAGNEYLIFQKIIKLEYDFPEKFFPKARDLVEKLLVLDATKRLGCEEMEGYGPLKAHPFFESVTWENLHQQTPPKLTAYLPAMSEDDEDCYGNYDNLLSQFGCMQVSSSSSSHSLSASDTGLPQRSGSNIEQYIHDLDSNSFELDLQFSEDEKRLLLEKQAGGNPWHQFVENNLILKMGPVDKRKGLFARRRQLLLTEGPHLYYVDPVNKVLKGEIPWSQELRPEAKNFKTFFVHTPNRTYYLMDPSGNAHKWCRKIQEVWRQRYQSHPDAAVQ", "experiment": "Inhibition of human PDK1 assessed as residual activity at 1 uM relative to control"}, "[5]": {"target": "Rhodopsin kinase GRK7 (Homo sapiens) (UniProt Q8WTQ7)", "sequence (Q8WTQ7 whole entry)": "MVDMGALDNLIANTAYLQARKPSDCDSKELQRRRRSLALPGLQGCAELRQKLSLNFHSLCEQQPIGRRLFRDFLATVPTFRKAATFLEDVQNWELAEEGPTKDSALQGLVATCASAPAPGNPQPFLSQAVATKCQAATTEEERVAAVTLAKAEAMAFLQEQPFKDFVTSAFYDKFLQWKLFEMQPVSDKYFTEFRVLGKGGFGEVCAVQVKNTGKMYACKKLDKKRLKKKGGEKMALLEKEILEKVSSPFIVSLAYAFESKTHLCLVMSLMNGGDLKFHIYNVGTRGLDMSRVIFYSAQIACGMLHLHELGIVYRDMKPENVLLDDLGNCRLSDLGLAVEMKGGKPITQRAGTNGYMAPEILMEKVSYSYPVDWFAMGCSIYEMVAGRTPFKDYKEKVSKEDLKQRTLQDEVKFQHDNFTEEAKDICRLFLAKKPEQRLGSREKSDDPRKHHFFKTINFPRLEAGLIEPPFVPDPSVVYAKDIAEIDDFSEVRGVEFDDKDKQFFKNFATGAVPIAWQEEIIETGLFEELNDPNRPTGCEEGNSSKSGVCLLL", "experiment": "Inhibition of human GRK7 assessed as residual activity at 1 uM relative to control"}, "[6]": {"target": "Vascular endothelial growth factor receptor 3 (Homo sapiens) (UniProt P35916)", "sequence (P35916 whole entry)": "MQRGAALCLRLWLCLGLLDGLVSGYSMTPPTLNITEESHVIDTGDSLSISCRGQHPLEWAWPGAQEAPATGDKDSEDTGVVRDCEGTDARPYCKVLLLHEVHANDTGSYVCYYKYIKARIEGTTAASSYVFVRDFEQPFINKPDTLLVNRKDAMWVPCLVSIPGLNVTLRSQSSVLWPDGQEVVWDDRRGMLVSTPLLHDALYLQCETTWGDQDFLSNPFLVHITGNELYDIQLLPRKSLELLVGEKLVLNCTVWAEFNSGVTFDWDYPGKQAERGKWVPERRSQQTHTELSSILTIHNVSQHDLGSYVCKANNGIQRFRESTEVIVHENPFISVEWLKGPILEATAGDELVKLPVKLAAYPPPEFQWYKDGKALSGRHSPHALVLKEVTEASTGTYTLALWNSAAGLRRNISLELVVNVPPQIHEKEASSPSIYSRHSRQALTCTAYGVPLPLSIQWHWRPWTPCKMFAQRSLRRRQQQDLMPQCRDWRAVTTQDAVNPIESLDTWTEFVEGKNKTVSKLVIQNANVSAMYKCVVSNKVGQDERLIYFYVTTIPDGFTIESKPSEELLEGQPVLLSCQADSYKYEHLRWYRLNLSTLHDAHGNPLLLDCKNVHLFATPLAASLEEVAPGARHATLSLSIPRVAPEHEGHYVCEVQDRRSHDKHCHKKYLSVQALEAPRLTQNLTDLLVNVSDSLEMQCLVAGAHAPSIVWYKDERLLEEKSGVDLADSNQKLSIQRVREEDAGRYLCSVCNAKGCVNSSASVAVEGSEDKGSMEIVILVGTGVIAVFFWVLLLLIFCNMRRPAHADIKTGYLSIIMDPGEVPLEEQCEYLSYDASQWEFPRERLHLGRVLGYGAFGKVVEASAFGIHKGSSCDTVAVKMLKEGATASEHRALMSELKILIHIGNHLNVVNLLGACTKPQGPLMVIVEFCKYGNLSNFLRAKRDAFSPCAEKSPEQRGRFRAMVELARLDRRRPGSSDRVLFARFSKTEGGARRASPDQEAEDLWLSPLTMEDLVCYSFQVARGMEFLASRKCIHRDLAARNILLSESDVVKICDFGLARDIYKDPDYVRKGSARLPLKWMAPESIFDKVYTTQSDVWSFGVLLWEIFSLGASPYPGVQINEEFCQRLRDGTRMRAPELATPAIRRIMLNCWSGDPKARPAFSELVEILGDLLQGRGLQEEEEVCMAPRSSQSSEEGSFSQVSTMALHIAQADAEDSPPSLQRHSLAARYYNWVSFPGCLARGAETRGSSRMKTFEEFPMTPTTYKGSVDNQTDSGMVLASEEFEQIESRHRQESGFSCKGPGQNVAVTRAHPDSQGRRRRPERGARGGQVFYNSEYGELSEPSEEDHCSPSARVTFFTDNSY", "experiment": "Inhibition of VEGF-R3 (unknown origin) assessed as residual activity at 10 uM relative to control"}, "[7]": {"test_system": "MCF7", "experiment": "Cell cycle arrest in human MCF7 cells assessed as accumulation at G1 phase at 0.25 uM after 24 hrs using propidium iodide staining by FACS analysis (reference value: 57.74%)", "type": "functional"}, "[8]": {"target": "Ephrin type-B receptor 3 (Homo sapiens) (UniProt P54753)", "experiment": "Inhibition of human EphB3 assessed as residual activity at 1 uM relative to control"}, "[9]": {"target": "Tyrosine-protein kinase receptor UFO (Homo sapiens) (UniProt P30530)", "experiment": "Inhibition of human Axl assessed as residual activity at 1 uM relative to control"}, "[10]": {"test_system": "MCF7", "experiment": "Cell cycle arrest in human MCF7 cells assessed as accumulation at sub-G1 phase at 1 uM after 24 hrs using propidium iodide staining by FACS analysis (reference value: 0.17%)", "type": "functional"}, "[11]": {"test_system": "CCRF-CEM", "experiment": "Antiproliferative activity against human CCRF-CEM cells after 3 days by sulforhodamine B assay", "type": "functional", "conditions": "72 h", "in_short": "as §1"}, "[12]": {"target": "Tyrosine-protein kinase Fgr (Homo sapiens) (UniProt P09769)", "experiment": "Inhibition of FGR (unknown origin) assessed as residual activity at 1 uM relative to control"}, "[13]": {"test_system": "MCF7", "experiment": "Cell cycle arrest in human MCF7 cells assessed as accumulation at S phase at 0.5 uM after 24 hrs using propidium iodide staining by FACS analysis (reference value: 18.59%)", "type": "functional"}, "[14]": {"target": "Receptor-type tyrosine-protein kinase FLT3 (Homo sapiens) (UniProt P36888)", "experiment": "Inhibition of FLT3 (unknown origin) assessed as residual activity at 10 uM relative to control"}, "[15]": {"target": "Epidermal growth factor receptor (Homo sapiens) (UniProt P00533)", "experiment": "Inhibition of EGF-R (unknown origin) assessed as residual activity at 10 uM relative to control"}, "[16]": {"target": "T1, Serine/threonine-protein kinase Chk1 (Homo sapiens) (UniProt O14757)", "T1 sequence (whole entry)": "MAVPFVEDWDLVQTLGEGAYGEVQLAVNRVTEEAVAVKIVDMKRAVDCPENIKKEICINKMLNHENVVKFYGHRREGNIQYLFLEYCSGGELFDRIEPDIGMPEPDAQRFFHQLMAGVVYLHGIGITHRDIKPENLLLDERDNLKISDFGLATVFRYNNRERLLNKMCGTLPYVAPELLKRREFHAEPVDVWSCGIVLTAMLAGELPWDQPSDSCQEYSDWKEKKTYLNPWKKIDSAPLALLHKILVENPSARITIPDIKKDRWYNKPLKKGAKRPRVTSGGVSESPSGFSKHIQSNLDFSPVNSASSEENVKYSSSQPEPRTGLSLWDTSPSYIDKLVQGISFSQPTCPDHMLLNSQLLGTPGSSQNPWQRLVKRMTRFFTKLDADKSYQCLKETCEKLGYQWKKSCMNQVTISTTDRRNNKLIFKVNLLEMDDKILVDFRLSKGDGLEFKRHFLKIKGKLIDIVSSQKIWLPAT", "experiment": "Inhibition of CHK1 (unknown origin) assessed as residual activity at 10 uM relative to control"}, "[17]": {"target": "Ephrin type-B receptor 4 (Homo sapiens) (UniProt P54760)", "sequence (P54760 whole entry)": "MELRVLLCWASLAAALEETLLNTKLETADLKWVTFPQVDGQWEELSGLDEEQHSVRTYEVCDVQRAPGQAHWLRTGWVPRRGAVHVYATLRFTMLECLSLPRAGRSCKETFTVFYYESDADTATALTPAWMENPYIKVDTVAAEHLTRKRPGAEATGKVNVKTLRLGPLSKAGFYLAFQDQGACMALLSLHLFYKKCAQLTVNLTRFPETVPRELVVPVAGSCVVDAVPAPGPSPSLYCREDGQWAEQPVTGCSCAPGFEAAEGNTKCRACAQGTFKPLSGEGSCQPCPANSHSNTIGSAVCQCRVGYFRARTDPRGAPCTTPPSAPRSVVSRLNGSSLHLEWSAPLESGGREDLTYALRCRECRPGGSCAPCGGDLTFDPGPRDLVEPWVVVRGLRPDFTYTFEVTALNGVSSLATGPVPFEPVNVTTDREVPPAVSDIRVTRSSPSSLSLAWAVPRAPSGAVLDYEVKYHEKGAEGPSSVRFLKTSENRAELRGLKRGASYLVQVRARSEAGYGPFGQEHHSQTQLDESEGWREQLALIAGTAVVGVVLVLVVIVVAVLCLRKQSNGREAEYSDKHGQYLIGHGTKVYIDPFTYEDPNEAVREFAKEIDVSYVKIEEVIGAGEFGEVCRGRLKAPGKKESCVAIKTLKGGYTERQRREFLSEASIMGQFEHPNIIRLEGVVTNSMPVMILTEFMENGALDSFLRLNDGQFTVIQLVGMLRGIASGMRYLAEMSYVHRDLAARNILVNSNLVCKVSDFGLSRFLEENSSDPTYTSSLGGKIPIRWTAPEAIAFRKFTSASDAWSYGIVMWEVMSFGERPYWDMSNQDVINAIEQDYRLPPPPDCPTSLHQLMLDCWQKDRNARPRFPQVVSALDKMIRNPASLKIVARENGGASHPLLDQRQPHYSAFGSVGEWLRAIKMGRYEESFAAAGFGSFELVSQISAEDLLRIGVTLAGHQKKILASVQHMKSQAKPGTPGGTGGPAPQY", "experiment": "Inhibition of human EphB4 assessed as residual activity at 1 uM relative to control"}, "[18]": {"test_system": "HCT-15", "experiment": "Antiproliferative activity against human HCT15 cells after 3 days by sulforhodamine B assay", "type": "functional", "conditions": "HCT-15, 72 h", "in_short": "as §1"}, "[19]": {"target": "Glycogen synthase kinase-3 beta (Homo sapiens) (UniProt P49841)", "sequence (P49841 whole entry, looked up)": "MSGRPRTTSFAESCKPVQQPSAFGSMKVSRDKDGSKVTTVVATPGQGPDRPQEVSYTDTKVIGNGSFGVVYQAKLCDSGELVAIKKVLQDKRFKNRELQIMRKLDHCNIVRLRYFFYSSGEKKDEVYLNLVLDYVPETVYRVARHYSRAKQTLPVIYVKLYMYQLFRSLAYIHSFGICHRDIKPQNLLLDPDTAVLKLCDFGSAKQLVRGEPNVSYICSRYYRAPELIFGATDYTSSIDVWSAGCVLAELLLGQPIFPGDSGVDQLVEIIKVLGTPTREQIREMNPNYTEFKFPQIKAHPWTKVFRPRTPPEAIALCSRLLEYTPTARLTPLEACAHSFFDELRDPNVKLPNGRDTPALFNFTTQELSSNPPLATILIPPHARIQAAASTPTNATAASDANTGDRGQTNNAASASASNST", "experiment": "Inhibition of GSK3-beta (unknown origin) assessed as residual activity at 10 uM relative to control"}, "[20]": {"test_system": "786-0", "experiment": "Antiproliferative activity against human 786-0 cells after 3 days by sulforhodamine B assay", "type": "functional", "conditions": "786-0, 72 h", "in_short": "as §1"}, "[21]": {"target": "Aurora kinase C (Homo sapiens) (UniProt Q9UQB9)", "experiment": "Inhibition of Aurora-C (unknown origin) assessed as residual activity at 10 uM relative to control"}, "[22]": {"test_system": "MDA-MB-468", "experiment": "Antiproliferative activity against human MDA-MB-468 cells after 3 days by sulforhodamine B assay", "type": "functional", "conditions": "MDA-MB-468, 72 h", "in_short": "as §1"}, "[23]": {"target": "MAP kinase-interacting serine/threonine-protein kinase 2 (Homo sapiens) (UniProt Q9HBH9)", "experiment": "Inhibition of human Mnk2 assessed as residual activity at 1 uM relative to control"}, "[24]": {"test_system": "MCF7", "experiment": "Antiproliferative activity against human MCF7 cells after 3 days by sulforhodamine B assay", "type": "functional", "conditions": "MCF7, 72 h", "in_short": "as §1"}, "[25]": {"target": "Platelet-derived growth factor receptor alpha (Homo sapiens) (UniProt P16234)", "experiment": "Inhibition of PDGFR-alpha (unknown origin) assessed as residual activity at 10 uM relative to control"}, "[26]": {"target": "Cyclin-dependent kinase 2/cyclin E1 (Homo sapiens) (UniProt P24864+P24941)", "experiment": "Inhibition of CDK2/CycE (unknown origin) assessed as residual activity at 1 uM relative to control", "type": "protein-complex assay"}, "[27]": {"target": "Mast/stem cell growth factor receptor Kit (Homo sapiens) (UniProt P10721)", "experiment": "Inhibition of KIT (unknown origin) assessed as residual activity at 10 uM relative to control"}, "[28]": {"target": "Mitogen-activated protein kinase 11 (Homo sapiens) (UniProt Q15759)", "sequence (Q15759 whole entry)": "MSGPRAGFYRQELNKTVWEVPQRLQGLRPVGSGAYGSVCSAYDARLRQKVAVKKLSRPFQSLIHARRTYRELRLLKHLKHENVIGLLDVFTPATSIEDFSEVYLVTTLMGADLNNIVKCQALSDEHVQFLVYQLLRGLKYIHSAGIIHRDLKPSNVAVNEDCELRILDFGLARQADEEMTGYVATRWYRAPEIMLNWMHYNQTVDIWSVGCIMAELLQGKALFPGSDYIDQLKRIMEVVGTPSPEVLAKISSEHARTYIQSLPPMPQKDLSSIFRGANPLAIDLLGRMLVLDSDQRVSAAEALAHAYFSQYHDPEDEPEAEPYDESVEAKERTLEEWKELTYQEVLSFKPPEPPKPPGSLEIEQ", "experiment": "Inhibition of human SAPK2beta assessed as residual activity at 1 uM relative to control"}, "[29]": {"target": "Casein kinase II (Homo sapiens) (UniProt P67870+P68400+P19784)", "experiment": "Inhibition of CK2 in human MCF7 cells assessed as time of delay for GSK3beta phosphorylation at Ser9 at 1 uM by Western blot analysis", "type": "cell-based", "in_short": "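MCF7 cells were grown at 37 °C and 5% CO2 in DMEM with 10% heat-inactivated FBS and penicillin/streptomycin. Cells were exposed to 1 µM for the indicated times, with DMSO as the untreated control. Extracts were made in urea lysis buffer, and 20–40 µg protein was run on 10% SDS–PAGE. Blots were probed with primary antibodies (1:1000, overnight, 4 °C) and read by ECL, with β-actin as loading control.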"}}}
{"compound": "O=C1Nc2ncccc2/C1=C1/Nc2ncccc2C1=O", "values": [{"measurement": "Activity", "setting": "[1]", "result": 120, "unit": "%"}, {"measurement": "GI50", "setting": "[2]", "result": 2120, "unit": "nM"}, {"measurement": "Activity", "setting": "[3]", "result": 116, "unit": "%"}, {"measurement": "Activity", "setting": "[4]", "result": 97, "unit": "%"}, {"measurement": "Activity", "setting": "[5]", "result": 96, "unit": "%"}, {"measurement": "Activity", "setting": "[6]", "result": 73, "unit": "%"}, {"measurement": "Activity", "setting": "[7]", "result": 58.28, "unit": "%"}, {"measurement": "Activity", "setting": "[8]", "result": 123, "unit": "%"}, {"measurement": "Activity", "setting": "[9]", "result": 92, "unit": "%"}, {"measurement": "Activity", "setting": "[10]", "result": 0.16, "unit": "%"}, {"measurement": "GI50", "setting": "[11]", "result": 2740, "unit": "nM"}, {"measurement": "Activity", "setting": "[12]", "result": 95, "unit": "%"}, {"measurement": "Activity", "setting": "[13]", "result": 17.48, "unit": "%"}, {"measurement": "Activity", "setting": "[14]", "result": 86, "unit": "%"}, {"measurement": "Activity", "setting": "[15]", "result": 95, "unit": "%"}, {"measurement": "Activity", "setting": "[16]", "result": 99, "unit": "%"}, {"measurement": "Activity", "setting": "[17]", "result": 116, "unit": "%"}, {"measurement": "GI50", "setting": "[18]", "result": 575, "unit": "nM"}, {"measurement": "Activity", "setting": "[19]", "result": 92, "unit": "%"}, {"measurement": "GI50", "setting": "[20]", "result": 4190, "unit": "nM"}, {"measurement": "Activity", "setting": "[21]", "result": 76, "unit": "%"}, {"measurement": "GI50", "setting": "[22]", "result": 1140, "unit": "nM"}, {"measurement": "Activity", "setting": "[23]", "result": 99, "unit": "%"}, {"measurement": "GI50", "setting": "[24]", "result": 1090, "unit": "nM"}, {"measurement": "Activity", "setting": "[25]", "result": 88, "unit": "%"}, {"measurement": "Activity", "setting": "[26]", "result": 90, "unit": "%"}, {"measurement": "Activity", "setting": "[27]", "result": 73, "unit": "%"}, {"measurement": "Activity", "setting": "[28]", "result": 147, "unit": "%"}, {"measurement": "TIME", "setting": "[29]", "result": 0.5, "unit": "h"}]}
